Laboratory results: ChEMBL document CHEMBL1275448, “Identification of a novel multidrug efflux pump of Mycobacterium tuberculosis” (2008)
Values after ≈ are worked out from the molar mass of the structure shown.

Tests used:
Format in all cases: functional
[1] = system: Mycobacterium tuberculosis variant bovis BCG; assay: Antimicrobial activity against Mycobacterium bovis BCG ML1051 carrying transposon IS1096::Km inserted at -420bp of bcg2965 gene by microplate Alamar blue assay
Summary of the method: (§1)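 Whole-cell M. bovis BCG (Institut Pasteur) MABA; mutants carried IS1096::Km insertions. Growth was in Middlebrook 7H9 with 0.2% glycerol, 0.05% Tween 80 and 10% OADC. Final drug ranges: ampicillin 62.5–2,000 μg/ml, vancomycin 1.25–40 μg/ml, streptomycin 0.25–8 μg/ml, chloramphenicol 4–128 μg/ml, tetracycline 0.5–16 μg/ml. MIC was the lowest concentration cutting viability ≥90%, read by fluorescence (ex 530/em 590 nm, room temperature).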

[2] = system: Mycobacterium tuberculosis variant bovis BCG; assay: Antimicrobial activity against Mycobacterium bovis BCG ML1062 carrying transposon IS1096::Km inserted at -18bp of pks11 gene by microplate Alamar blue assay; summary of the method: as §1
[3] = system: Mycolicibacterium smegmatis; assay: Antimicrobial activity against Mycobacterium smegmatis overexpressing rv0194 gene by microplate Alamar blue assay
Summary of the method: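 M. smegmatis SMR5 carried either control plasmid pMS2 or rv0194 expression vector pML655. Cells were grown at 37°C in Middlebrook 7H9 with 0.2% glycerol and 0.05% Tween 80, then tested by microplate Alamar blue assay. MIC was the lowest antibiotic concentration reducing culture viability by ≥90%, read by fluorescence (ex 530/em 590 nm, room temperature).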

[4] = system: Mycobacterium tuberculosis variant bovis BCG; assay: Antimicrobial activity against Mycobacterium bovis BCG ML1029 carrying transposon IS1096::Km inserted at +524bp of bcg2734c gene by microplate Alamar blue assay; summary of the method: as §1
[5] = system: Mycobacterium tuberculosis variant bovis BCG; assay: Antimicrobial activity against Mycobacterium bovis BCG ML1040 carrying transposon IS1096::Km inserted at +1930bp of papA2 gene by microplate Alamar blue assay; summary of the method: as §1
[6] = system: Mycobacterium tuberculosis variant bovis BCG; assay: Antimicrobial activity against Mycobacterium bovis BCG ML1030 carrying transposon IS1096::Km inserted at +849bp of bcg1988c gene by microplate Alamar blue assay; summary of the method: as §1
[7] = system: Mycobacterium tuberculosis variant bovis BCG; assay: Antimicrobial activity against Mycobacterium bovis BCG ML1010 carrying transposon IS1096::Km inserted at +43bp of ppe gene by microplate Alamar blue assay; summary of the method: as §1
[8] = system: Mycobacterium tuberculosis variant bovis BCG; assay: Antimicrobial activity against Mycobacterium bovis BCG ML1060 carrying transposon IS1096::Km inserted at -206bp of fadD25/mmpL12 gene by microplate Alamar blue assay; summary of the method: as §1
[9] = system: Mycobacterium tuberculosis variant bovis BCG; assay: Antimicrobial activity against Mycobacterium bovis BCG ML1042 carrying transposon IS1096::Km inserted at -509bp of bcg2123c/pe22 gene by microplate Alamar blue assay; summary of the method: as §1
[10] = system: Mycolicibacterium smegmatis; assay: Resistance factor, ratio of MIC for Mycobacterium smegmatis overexpressing rv0194 gene to MIC for wild-type Mycobacterium smegmatis SMR5
Summary of the method: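 Resistance factor is the MABA MIC for M. smegmatis expressing rv0194 divided by the MIC for wild-type SMR5. MIC was the lowest concentration giving ≥90% viability reduction by fluorescence (ex 530/em 590 nm).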

[11] = system: Mycobacterium tuberculosis variant bovis BCG; assay: Antimicrobial activity against Mycobacterium bovis BCG ML1012 carrying transposon IS1096::Km inserted at +1255bp of bcg3960c gene by microplate Alamar blue assay; summary of the method: as §1
[12] = system: Mycobacterium tuberculosis variant bovis BCG; assay: Antimicrobial activity against Mycobacterium bovis BCG ML1058 carrying transposon IS1096::Km inserted at +320bp of lprR gene by microplate Alamar blue assay; summary of the method: as §1
[13] = system: Mycobacterium tuberculosis variant bovis BCG; assay: Antimicrobial activity against Mycobacterium bovis BCG ML1050 carrying transposon IS1096::Km inserted at +41bp of bcg2827 gene by microplate Alamar blue assay; summary of the method: as §1
[14] = system: Mycobacterium tuberculosis variant bovis BCG; assay: Antimicrobial activity against Mycobacterium bovis BCG ML1036 carrying transposon IS1096::Km inserted at +277bp of agpS gene by microplate Alamar blue assay; summary of the method: as §1
[15] = system: Mycobacterium tuberculosis variant bovis BCG; assay: Antimicrobial activity against Mycobacterium bovis BCG ML1041 carrying transposon IS1096::Km inserted at +1707bp of ppe24 gene by microplate Alamar blue assay; summary of the method: as §1
[16] = system: Mycobacterium tuberculosis variant bovis BCG; assay: Antimicrobial activity against Mycobacterium bovis BCG ML1075 carrying transposon IS1096::Km inserted at +899bp of gca gene by microplate Alamar blue assay; summary of the method: as §1
[17] = system: Mycobacterium tuberculosis variant bovis BCG; assay: Antimicrobial activity against Mycobacterium bovis BCG ML1046 carrying transposon IS1096::Km inserted at +33bp of bcg2743 gene by microplate Alamar blue assay; summary of the method: as §1
[18] = system: Mycobacterium tuberculosis variant bovis BCG; assay: Antimicrobial activity against Mycobacterium bovis BCG ML1053 carrying transposon IS1096::Km inserted at +271bp of bcg2326c gene by microplate Alamar blue assay; summary of the method: as §1
[19] = system: Mycobacterium tuberculosis variant bovis BCG; assay: Antimicrobial activity against Mycobacterium bovis BCG ML1064 carrying transposon IS1096::Km inserted at +569bp of lppB gene by microplate Alamar blue assay; summary of the method: as §1
[20] = system: Mycobacterium tuberculosis variant bovis BCG; assay: Antimicrobial activity against Mycobacterium bovis BCG ML1025 carrying transposon IS1096::Km inserted at +435bp of bcg3145 gene by microplate Alamar blue assay; summary of the method: as §1
[21] = system: Mycobacterium tuberculosis variant bovis BCG; assay: Antimicrobial activity against Mycobacterium bovis BCG ML1069 carrying transposon IS1096::Km inserted at +205bp of gmhA gene by microplate Alamar blue assay; summary of the method: as §1
[22] = system: Mycobacterium tuberculosis variant bovis BCG; assay: Antimicrobial activity against Mycobacterium bovis BCG ML1048 carrying transposon IS1096::Km inserted at +519bp of bcg1567c gene by microplate Alamar blue assay; summary of the method: as §1
[23] = system: Mycobacterium tuberculosis variant bovis BCG; assay: Antimicrobial activity against Mycobacterium bovis BCG ML1006 carrying transposon IS1096::Km inserted at +720bp of bcg3787 gene by microplate Alamar blue assay; summary of the method: as §1
[24] = system: Mycobacterium tuberculosis variant bovis BCG; assay: Antimicrobial activity against Mycobacterium bovis BCG ML1047 carrying transposon IS1096::Km inserted at +544bp of fadD23 gene by microplate Alamar blue assay; summary of the method: as §1
[25] = system: Mycobacterium tuberculosis variant bovis BCG; assay: Antimicrobial activity against Mycobacterium bovis BCG ML1044 carrying transposon IS1096::Km inserted at -178bp of ppe33b gene by microplate Alamar blue assay; summary of the method: as §1
[26] = system: Mycobacterium tuberculosis variant bovis BCG; assay: Antimicrobial activity against Mycobacterium bovis BCG ML1052 carrying transposon IS1096::Km inserted at +78bp of bcg2824 gene by microplate Alamar blue assay; summary of the method: as §1
[27] = system: Mycobacterium tuberculosis variant bovis BCG; assay: Antimicrobial activity against Mycobacterium bovis BCG ML1038 carrying transposon IS1096::Km inserted at +78bp of bcg2735 gene by microplate Alamar blue assay; summary of the method: as §1
[28] = system: Mycobacterium tuberculosis variant bovis BCG; assay: Antimicrobial activity against Mycobacterium bovis BCG ML1034 carrying transposon IS1096::Km inserted at -54bp of bcg0231 gene by microplate Alamar blue assay; summary of the method: as §1
[29] = system: Mycobacterium tuberculosis variant bovis BCG; assay: Antimicrobial activity against Mycobacterium bovis BCG ML1061 carrying transposon IS1096::Km inserted at +19bp of lppA gene by microplate Alamar blue assay; summary of the method: as §1
[30] = system: Mycobacterium tuberculosis variant bovis BCG; assay: Antimicrobial activity against Mycobacterium bovis BCG ML1009 carrying transposon IS1096::Km inserted at +368bp of cyp121 gene by microplate Alamar blue assay; summary of the method: as §1
[31] = system: Mycobacterium tuberculosis variant bovis BCG; assay: Antimicrobial activity against Mycobacterium bovis BCG ML1065 carrying transposon IS1096::Km inserted at +96bp of bcg0061 gene by microplate Alamar blue assay; summary of the method: as §1
[32] = system: Mycobacterium tuberculosis variant bovis BCG; assay: Antimicrobial activity against Mycobacterium bovis BCG ML1013 carrying transposon IS1096::Km inserted at +923bp of cpsY gene by microplate Alamar blue assay; summary of the method: as §1
[33] = system: Mycobacterium tuberculosis variant bovis BCG; assay: Antimicrobial activity against Mycobacterium bovis BCG ML1007 carrying transposon IS1096::Km inserted at +988bp of ppe53 gene by microplate Alamar blue assay; summary of the method: as §1
[34] = system: Mycobacterium tuberculosis variant bovis BCG; assay: Antimicrobial activity against Mycobacterium bovis BCG ML1034 by microplate Alamar blue assay; summary of the method: as §1
[35] = system: Mycobacterium tuberculosis variant bovis BCG; assay: Antimicrobial activity against Mycobacterium bovis BCG ML1037 carrying transposon IS1096::Km inserted at +1765bp of bcg3693 gene by microplate Alamar blue assay; summary of the method: as §1

What does the source list for `CC1(C)S[C@@H]2[C@H](NC(=O)[C@H](N)c3ccccc3)C(=O)N2[C@H]1C(=O)O` [AMPICILLIN]?
MIC [1]: > 500 µg/mL; MIC [2]: > 2000 µg/mL; MIC [3]: 250 µg/mL (≈ 715 µM); MIC [4]: > 2000 µg/mL; MIC [5]: 2000 µg/mL (≈ 5720 µM); MIC [6]: 2000 µg/mL (≈ 5720 µM); MIC [7]: 500 µg/mL (≈ 1430 µM); MIC [8]: 250 µg/mL (≈ 715 µM); MIC [9]: 500 µg/mL (≈ 1430 µM); Ratio [10]: 2; MIC [11]: > 2000 µg/mL; MIC [12]: 2000 µg/mL (≈ 5720 µM); MIC [13]: 2000 µg/mL (≈ 5720 µM); MIC [14]: 250 µg/mL (≈ 715 µM); MIC [15]: > 2000 µg/mL; MIC [16]: 2000 µg/mL (≈ 5720 µM); MIC [17]: 500 µg/mL (≈ 1430 µM); MIC [18]: 2000 µg/mL (≈ 5720 µM); MIC [19]: 2000 µg/mL (≈ 5720 µM); MIC [20]: 250 µg/mL (≈ 715 µM); MIC [21]: 2000 µg/mL (≈ 5720 µM); MIC [22]: 250 µg/mL (≈ 715 µM); MIC [23]: 2000 µg/mL (≈ 5720 µM); MIC [24]: 2000 µg/mL (≈ 5720 µM); MIC [25]: 250 µg/mL (≈ 715 µM); MIC [26]: > 500 µg/mL; MIC [27]: 2000 µg/mL (≈ 5720 µM); MIC [28]: 2000 µg/mL (≈ 5720 µM); MIC [29]: > 2000 µg/mL; MIC [30]: 2000 µg/mL (≈ 5720 µM); MIC [31]: > 2000 µg/mL; MIC [32]: 2000 µg/mL (≈ 5720 µM); MIC [33]: 2000 µg/mL (≈ 5720 µM); MIC [34]: 2000 µg/mL (≈ 5720 µM); MIC [35]: 250 µg/mL (≈ 715 µM)

How did the MIC [3] turn out when `O=C(N[C@H](CO)[C@H](O)c1ccc([N+](=O)[O-])cc1)C(Cl)Cl` [CHLORAMPHENICOL] was run?
The MIC was 32 µg/mL (≈ 99 µM).

What about the Ratio [10] of the same molecule?
The Ratio was 1.

What about the MIC [34] of the same molecule?
The MIC was 512 µg/mL (≈ 1580 µM).

`CC[C@H]1OC(=O)[C@H](C)[C@@H](O[C@H]2C[C@@](C)(OC)[C@@H](O)[C@H](C)O2)[C@H](C)[C@@H](O[C@@H]2O[C@H](C)C[C@H](N(C)C)[C@H]2O)[C@](C)(O)C[C@@H](C)C(=O)[C@H](C)[C@@H](O)[C@]1(C)O` [ERYTHROMYCIN] was tested. Which MIC [3] did it give?
The MIC was 10 µg/mL (≈ 13.6 µM).

And the Ratio [10]?
The Ratio was 4.

`CO[C@@H]1[C@@H](OC(N)=O)[C@@H](O)[C@H](Oc2ccc3c(O)c(NC(=O)c4ccc(O)c(CC=C(C)C)c4)c(=O)oc3c2C)OC1(C)C` [NOVOBIOCIN] was tested. Which MIC [3] did it give?
Its MIC is 8 µg/mL (≈ 13.1 µM).

What about the Ratio [10] of the same molecule?
Its Ratio is 2.

How did the MIC [34] turn out when `CN[C@@H]1[C@H](O[C@H]2[C@H](O[C@H]3[C@H](O)[C@@H](O)[C@H](N=C(N)N)[C@@H](O)[C@@H]3N=C(N)N)O[C@@H](C)[C@]2(O)C=O)O[C@@H](CO)[C@H](O)[C@H]1O` [STREPTOMYCIN] was run?
Its MIC is 16 µg/mL (≈ 27.5 µM).

Which MIC [3] does the source give for `CN(C)[C@@H]1C(O)=C(C(N)=O)C(=O)[C@@]2(O)C(O)=C3C(=O)c4c(O)cccc4[C@@](C)(O)[C@H]3C[C@@H]12` [TETRACYCLINE] here?
The MIC was 0.3 µg/mL (≈ 0.675 µM).

What about the Ratio [10] of the same molecule?
The Ratio was 1.

What about the MIC [34] of the same molecule?
Its MIC is > 16 µg/mL.

How did the MIC [3] turn out when `CN[C@H](CC(C)C)C(=O)N[C@H]1C(=O)N[C@@H](CC(N)=O)C(=O)N[C@H]2C(=O)N[C@H]3C(=O)N[C@H](C(=O)N[C@H](C(=O)O)c4cc(O)cc(O)c4-c4cc3ccc4O)[C@H](O)c3ccc(c(Cl)c3)Oc3cc2cc(c3O[C@@H]2O[C@H](CO)[C@@H](O)[C@H](O)[C@H]2O[C@H]2C[C@](C)(N)[C@H](O)[C@H](C)O2)Oc2ccc(cc2Cl)[C@H]1O` [VANCOMYCIN] was run?
Its MIC is 2.5 µg/mL (≈ 1.73 µM).

What about the Ratio [10] of the same molecule?
The Ratio was 2.

What about the MIC [34] of the same molecule?
The MIC was 20 µg/mL (≈ 13.8 µM).
